The values below come from ChEMBL document CHEMBL2202988, “D-amino acid based protein arginine deiminase inhibitors: Synthesis, pharmacokinetics, and in cellulo efficacy” (ACS Med Chem Lett, 2012).

Activity calls are given as the source filed them. No cut-off for these calls is given here.

Data set [1] concerns MDA-MB-231. Kind of data set: Antiproliferative activity against human MDA-MB-231 cells assessed as decrease in Ki-67 level. The format is functional, cell-based. The essentials:
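MDA-MB-231 triple-negative breast cancer cells (PAD1-overexpressing) treated at 100, 200 and 400 μM. Ki-67 levels assessed 96 h after administration. Tunicamycin served as the positive control for cell cycle arrest.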

Data set [2] has as its system MDA-MB-231. The data set can be described thus: Cytotoxicity against human MDA-MB-231 cells assessed as decrease in cell number at 400 uM after 96 hrs by trypan blue assay. The format is functional, cell-based. The essentials: (§1)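 MDA-MB-231 breast cancer cells (PAD1-overexpressing) exposed to inhibitor at 100, 200 and 400 μM; percent viability and cell number read 96 h after addition.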

The subject of data set [3] is MDA-MB-231. Kind of data set: Induction of apoptosis in human MDA-MB-231 cells assessed as caspase-3 activity at 100 to 400 uM. The format is functional, cell-based. The essentials:
(§2)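 MDA-MB-231 cells given inhibitor at 100, 200 and 400 μM; caspase 3 activity measured 96 h after administration.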

The test system of data set [4] is MDA-MB-231. Kind of data set: Cytotoxicity against human MDA-MB-231 cells assessed as cell viability at 400 uM after 96 hrs by trypan blue assay. It counts as functional, cell-based. In short, it runs like this:
as §1

Data set [5] has as its system MDA-MB-231. The data set can be described thus: Antiproliferative activity against human MDA-MB-231 cells assessed as Ki-67 level at 100 to 400 uM. It counts as functional, cell-based. In short, it runs like this:
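MDA-MB-231 triple-negative breast cancer cells (PAD1-overexpressing) exposed to inhibitor at 100, 200 and 400 μM; Ki-67 level taken as the proliferation read-out; tunicamycin at increasing amounts served as positive control for cell-cycle arrest.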

In data set [6] the test system is Mus musculus. Kind of data set: Toxicity in po dosed C57BL/6J mouse. The format is organism-based. Conditions: in vivo. The essentials:
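Mice (n = 10 per group) were dosed per os at varying doses up to 150 mg/kg. Percent change in total body weight was tracked to 96 h, along with observable signs of toxicity. MTD was taken as the highest dose causing no weight loss or significant toxicity signs. Weight change was tested for significance (P < 0.05).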

Data set [7] relates to Mus musculus. The data set can be described thus: Toxicity in C57BL/6J mouse assessed as change in body weight at 5 to 150 mg/kg, po after 1 to 96 hrs. It counts as organism-based. Also on record: route oral. Particulars: in vivo. The essentials: (§3)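 Oral dosing of mice (n = 10) at varying doses up to 150 mg/kg; percent change in body weight followed to 96 h, significance at P <0.05.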

The test system of data set [8] is Mus musculus. Kind of data set: Drug metabolism in C57Bl/6 mouse at 10 mg/kg, ip measured within 4 hrs by LC-MS/MS analysis. The format is ADME, organism-based. Details: dose 10 mg/kg, route intraperitoneal. Particulars: in vivo. The essentials: (§4)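 Mice dosed by iv (2.5 or 10 mg/kg) or ip (10 mg/kg) injection; serum/plasma drug levels measured over time up to 4 h, plotted as mean levels.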

In data set [9] the test system is Mus musculus. The data set can be described thus: Toxicity in C57BL/6J mouse assessed as hunching at 150 mg/kg, po after 1 to 4 hrs. Particulars: in vivo. It counts as organism-based. Also on record: dose 150 mg/kg, route oral. The essentials:
(§5)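 Mice dosed per os at graded levels up to 150 mg/kg; observable physiological signs (shaking, anxiety, hunching, heavy breathing, stool changes, diarrhea) recorded after treatment, with monitoring over the following days.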

Data set [10] has as its system MDA-MB-231. Kind of data set: Cytotoxicity against human MDA-MB-231 cells assessed as decrease in cell viability at 200 to 400 uM after 96 hrs by trypan blue assay. The format is functional, cell-based. The essentials: as §1
Data set [11] has as its system Mus musculus. The data set can be described thus: Toxicity in C57BL/6J mouse assessed as occurrence of diarrhea at 150 mg/kg, po after 2 to 3 days. The format is organism-based. Details: dose 150 mg/kg, route oral. Conditions: in vivo. In short, it runs like this: as §5
In data set [12] the test system is Mus musculus. The data set can be described thus: Toxicity in C57BL/6J mouse assessed as bloody stools at 150 mg/kg, po. Particulars: in vivo. Details: dose 150 mg/kg, route oral. The format is organism-based. The essentials:
as §5

The test system of data set [13] is Mus musculus. Kind of data set: Toxicity in C57BL/6J mouse assessed as heavy breathing at 150 mg/kg, po after 1 to 4 hrs. Also on record: dose 150 mg/kg, route oral. Particulars: in vivo. It counts as organism-based. The essentials:
as §5

Data set [14] relates to Mus musculus. Kind of data set: Toxicity in C57BL/6J mouse assessed as loss in body weight at 100 to 150 mg/kg, po after 96 hrs. It counts as organism-based. Conditions: in vivo. Also on record: dose 100-150 mg/kg, route oral. The essentials: as §3
Data set [15] has as its system Mus musculus. Kind of data set: Toxicity in C57BL/6J mouse assessed as body shaking at 150 mg/kg, po after 1 to 4 hrs. Conditions: in vivo. Also on record: dose 150 mg/kg, route oral. It counts as organism-based. In short, it runs like this: as §5
Another data set relates to Liver. The data set can be described thus: Half life in mouse liver microsomes. It counts as ADME, Microsome. The essentials:
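Stability assessed by incubation with murine hepatic microsomes; half-life derived from compound remaining over time.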
Background: Liver microsomes are vesicles of endoplasmic reticulum, rich in cytochrome P450 enzymes.

The subject of data set [16] is Mus musculus. Kind of data set: Drug metabolism in C57Bl/6 mouse at 10 mg/kg, iv measured within 2 hrs by LC-MS/MS analysis. Details: dose 10 mg/kg, route intravenous. It counts as ADME, organism-based. Particulars: in vivo. In short, it runs like this:
as §4

The test system of data set [17] is MDA-MB-231. Kind of data set: Induction of apoptosis in human MDA-MB-231 cells assessed as increase in caspase-3 activity. The format is functional, cell-based. The essentials:
as §2

The subject of data set [18] is Mus musculus. Kind of data set: Toxicity in C57BL/6J mouse assessed as anxiety at 150 mg/kg, po after 1 to 4 hrs. It counts as organism-based. Also on record: dose 150 mg/kg, route oral. Conditions: in vivo. The essentials:
as §5

Data set [19] can be described thus: Drug level in C57Bl/6 mouse serum at 10 mg/kg, ip after 4 hrs by LC-MS/MS analysis. It counts as ADME, organism-based. Also on record: dose 10 mg/kg, route intraperitoneal. Conditions: read-out: Drug uptake. The essentials: as §4
A short description of data set [20]: Drug level in C57Bl/6 mouse serum at 2.5 mg/kg, iv after 2 hrs by LC-MS/MS analysis. The format is ADME, organism-based. Details: dose 2.5 mg/kg, route intravenous. Conditions: read-out: Drug uptake. In short, it runs like this: as §4
Data set [21] is described as follows: Drug level in C57Bl/6 mouse serum at 2.5 mg/kg, iv after 4 hrs by LC-MS/MS analysis. The format is ADME, organism-based. Details: dose 2.5 mg/kg, route intravenous. Particulars: read-out: Drug uptake. In short, it runs like this:
as §4

Turning to `CC(=O)N[C@H]1[C@@H](O[C@@H]2O[C@H](CC(O)[C@H]3O[C@@H](n4ccc(=O)[nH]c4=O)[C@H](O)[C@@H]3O)[C@H](O)[C@H](O)[C@H]2NC(=O)/C=C/CC(C)C)O[C@H](CO)[C@@H](N)[C@@H]1O` (some centres not stated), the result with MDA-MB-231 [1] was Active.

Take `N=C(CF)NCCC[C@@H](NC(=O)c1ccccc1C(=O)O)C(N)=O`: the outcome with MDA-MB-231 [2], with MDA-MB-231 [3], in the data set with MDA-MB-231 [4] and in the data set on MDA-MB-231 [5] was inactive. Further, the MTD in the data set with Mus musculus [6] was > 150 mg/kg. Further, the Activity entry in the data set with Mus musculus [7] was “Non-toxic”.

As to `N=C(CCl)NCCC[C@H](NC(=O)c1ccccc1)C(N)=O`, the Drug metabolism result in the data set on Mus musculus [8] and in the data set on Mus musculus [16] was “Active” in each case. For the same compound, the result in the data set on MDA-MB-231 [2] and in the data set with MDA-MB-231 [10] was Active. Further, the Activity result in the data set on Mus musculus [9], in the data set on Mus musculus [11], with Mus musculus [12], with Mus musculus [13], in the data set on Mus musculus [14] and with Mus musculus [15] was “Toxic” throughout. The Activity entry with MDA-MB-231 [17] is “Dose-dependent effect”; in the data set with Mus musculus [18] it was “Toxic”. In addition, the outcome in the data set on MDA-MB-231 [5] was inactive. This compound showed an MTD in the data set on Mus musculus [6] of 75 mg/kg. Further, the t1/2 with Liver was determined as 37 min.

With `N=C(CCl)NCCC[C@@H](NC(=O)c1ccccc1)C(N)=O`, the result in the data set on MDA-MB-231 [2] and in the data set on MDA-MB-231 [10] was Active. For the same compound, the concentration at 4 h in data set [19] and in data set [21] was 10 nM in each case. In [20], the concentration at 2 h stood at 21 nM. Further, the outcome in the data set with MDA-MB-231 [5] was inactive. The MTD in the data set on Mus musculus [6] was > 150 mg/kg. Further, the t1/2 with Liver amounted to 33 min. The values for the Activity entry in the data set with Mus musculus [7] and in the data set with MDA-MB-231 [17] were “Non-toxic” and “Dose-dependent effect”, respectively.
